CFTR F508del cor: F508del CFTR correction, initial screen, CFBE line, single point | CFBE cells, YFP halide quenching; stimulated with forskolin plus potentiator P3; % fluorescence drop versus neutral controls | activity (quench increase), % at 7.58 µM | actives 0.36% (n = 350,000) | AID 720511, 2013;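 active = mean added fluorescence quench of at least 8% versus neutral control, with both replicates also reaching 8%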;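 also: cells transiently co-express mutant CFTR-F508del with the halide-sensitive YFP; corrector assay measuring rescue of mutant channel to the surface after 24 h compound exposure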
DENV2 CPE rescue: inhibitors of DENV2 cytopathic effect, primary screen, cell-based, plate reader, single concentration; CPE inhibition, % at 9.99 µM; DENV2-infected cells, cytopathic effect rescue; AID 651640, 2012; actives 1.7% (n = 350,000); in the data active = CPE inhibition above about 20%, passing the limit was not always enough; tested in BHK-21 cells
ERAP1 HTS inh: human ERAP1 aminopeptidase inhibitors, primary screen, biochemical, single point, plate reader. actives 0.15% (n = 340,000). AID 652197, 2013. inhibition, % at 10.7 µM. recombinant ERAP1, Leu-AMC fluorescence, 60 min;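 active = mean replicate inhibition of at least 30%, or all replicates individually reaching that 30% level; inactive = mean below 30% and not every replicate reaching it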
E-selectin induc: E-selectin induction in HUVECs, primary screen, imaging, HUVEC, immunofluorescence imaging, single point. P16581. normalized: neutral wells 0, TNF-alpha wells 100. activation, % at 7.58 µM. actives 0.37% (n = 260,000). AID 686992, 2013;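 active = mean E-selectin-positive cell signal at least 10% of the positive control, reached in at least 60% of replicates, without over 20% cell loss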
Target sequence (P16581 whole entry, looked up): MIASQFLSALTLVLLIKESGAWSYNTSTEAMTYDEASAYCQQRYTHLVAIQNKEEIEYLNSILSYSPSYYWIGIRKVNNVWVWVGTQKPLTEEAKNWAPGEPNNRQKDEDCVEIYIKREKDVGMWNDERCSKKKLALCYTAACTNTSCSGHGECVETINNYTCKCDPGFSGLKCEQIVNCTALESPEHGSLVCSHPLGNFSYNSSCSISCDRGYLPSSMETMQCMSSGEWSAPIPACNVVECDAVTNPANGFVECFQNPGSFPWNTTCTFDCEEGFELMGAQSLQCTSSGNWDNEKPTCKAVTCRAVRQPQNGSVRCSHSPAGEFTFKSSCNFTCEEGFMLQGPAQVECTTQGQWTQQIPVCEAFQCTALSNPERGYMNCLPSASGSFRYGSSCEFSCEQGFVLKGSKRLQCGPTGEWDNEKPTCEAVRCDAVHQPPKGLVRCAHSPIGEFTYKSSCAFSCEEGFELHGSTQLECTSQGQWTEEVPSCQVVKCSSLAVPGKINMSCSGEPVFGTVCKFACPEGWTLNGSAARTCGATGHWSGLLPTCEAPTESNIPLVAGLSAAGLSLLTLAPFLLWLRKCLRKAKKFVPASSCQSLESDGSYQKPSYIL
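System: HUVEC, human umbilical vein endothelial cells; quantity: 3,000 cells/well; buffer or medium: EGM-2 medium, gelatin-coated wells; dosing: single-point compound dose; detection: immunofluorescence imaging; evaluation: % PE-positive cells; benchmarks: TNF-alpha, DMSO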
FGF22 binding: binders of human FGF22 protein, primary screen, FGF22 synaptogenesis inhibitor project, biophysical, thermal shift, single point | actives 1.5% (n = 340,000) | recombinant FGF22 thermal shift, SYPRO orange fluorescence; percent of sucrose octasulfate shift, DMSO zero | Fibroblast growth factor 22 (Homo sapiens), Q9HCT0 | activity (Tm shift, normalised), % at 9.99 µM;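 active = mean Tm shift, scaled 0 neutral to 100 positive control, at about 1.3% or above, every replicate too, limit read from the data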
Numbers stand for hits; - = inactive; . = no result shown. This is a sample that favours compounds with a hit; in the whole collection about 3.7% have one here.

SMILES	CFTR F508del cor	DENV2 CPE rescue	ERAP1 HTS inh	E-selectin induc	FGF22 binding
S=C(NC1CC1)N1CCCc2ccccc21	-	54	-	-	-
C[C@@H]1CCCCO[C@@H](CN(C)C(=O)Cc2ccccc2)[C@@H](C)CN([C@H](C)CO)C(=O)c2cc(NC(=O)Nc3ccc(C(F)(F)F)cc3)ccc2O1	-	-	-	-	-
COCC(=O)Nc1ccc2c(c1)C(=O)N(C)C[C@@H](OC)[C@H](C)CN[C@H](C)CO2	-	.	.	-	.
O=C(C[C@H]1C=C[C@H](NC(=O)CN2CCOCC2)[C@H](CO)O1)NCc1cccc(F)c1	-	-	-	-	-
COc1cccc(NC(=O)CCN2C(=O)C3CC=CCC3C2=O)c1 (stereo not drawn)	-	29	-	-	-
CN(CC(=O)Nc1cccc(F)c1)C(=O)CCc1nc2ccccc2c(=O)[nH]1	-	-	49	-	-
COc1cccc(N2CCN(C(=O)c3ccc(CS(=O)c4ccc(Cl)cc4)o3)CC2)c1 (stereo not drawn)	8.4	-	-	.	-
CC(=O)c1ccc(NC(=O)CN2C(=O)/C(=C/C=C/c3ccccc3)SC2=S)cc1	.	-	-	.	1.4
CC(=O)N1CC2(C1)[C@@H](c1ccc(-c3ccc(C#N)cc3)cc1)[C@@H](CO)N2CCC(F)(F)F	-	-	-	-	-
C[C@@H]1CN([C@H](C)CO)C(=O)c2cccc(NS(=O)(=O)c3ccc(Cl)cc3)c2O[C@@H]1CN(C)S(=O)(=O)c1cccs1	-	76.3	-	-	-
COc1cccc(N2CCN(C(=O)c3cn(Cc4ccccc4)nc3-c3cccnc3)CC2)c1	15	-	-	-	-
Cc1ccc(C)c(NS(=O)(=O)c2cc(C(=O)NCc3ccncc3)ccc2C)c1	-	98	-	-	-
O=C(Nc1ccccc1Cl)c1cc(C2CCCCN2C(=O)C2CCCCC2)on1 (stereo not drawn)	-	-	-	-	-
Cc1ccc(S(=O)(=O)N2CCOCC2)cc1NC(=O)CSc1nnc(COc2ccccc2F)n1N	28	-	-	-	-
O=C(C[C@H]1CC[C@H](NC(=O)Nc2ccccc2F)[C@@H](CO)O1)NCc1ccc(Cl)cc1	-	-	-	-	-
C[C@H]1CCCCO[C@@H](CN(C)Cc2ccc3c(c2)OCO3)[C@@H](C)CN([C@@H](C)CO)C(=O)c2cc(N(C)C)ccc2O1	-	-	-	.	-
CO[C@H]1CN(C)C(=O)c2cc(NS(=O)(=O)c3ccccc3C)ccc2OC[C@H](C)N(C)C[C@@H]1C	-	-	-	-	-
COc1ccc(S(=O)(=O)Nc2ccc3c(c2)CC(=O)N([C@@H](C)CO)C[C@@H](C)[C@@H](CN(C)C(=O)NC2CCCCC2)O3)cc1	-	-	-	74.2	-
C[C@@H]1CN([C@@H](C)CO)C(=O)Cc2cc(NC(=O)Nc3cccc4ccccc34)ccc2O[C@H]1CN(C)C	-	21	-	-	-
CCN[C@H]1C[C@H](C)S(=O)(=O)c2sc(S(N)(=O)=O)cc21	-	-	-	-	-
CNC[C@H]1Oc2c(NC(=O)c3cc(C)nn3C)cccc2C(=O)N([C@H](C)CO)C[C@@H]1C	-	-	-	.	-
CC(=O)Nc1cccc(Nc2cc(C)nn2C)c1	-	73	-	-	-
COCc1[nH][nH]c(=O)c1C=Nc1ccc(Oc2ccccc2)cc1	.	.	-	.	.
